The source made the active and inactive calls. The rule behind the calls is not given here.
How the values were obtained:
[1] = target: T1, Transient receptor potential cation channel subfamily A member 1 (Homo sapiens, UniProt O75762); experiment: Agonist activity at human TRPA1 expressed in HEK293 cells assessed as increase in calcium influx at 30 uM by Fluo-4-AM dye based fluorescence assay relative to calcimycin; type: cell-based
In short: (§1)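 Stably transfected hTRPA1- or hTRPM8-HEK293 cells on poly-D-lysine plates for 48 h, loaded with Fluo-4AM (2 µM, 45 min, dark, room temperature), in isotonic HEPES buffer pH 7.4. FlexStation 240 s run: 20 s baseline, compound added, calcimycin added at 180 s. ΔRFU expressed as % calcimycin, DMSO-subtracted. Screening N = 3. Dose-response curves fitted for logEC50 (N = 3 in duplicate or triplicate).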

[2] = target: T1, Transient receptor potential cation channel subfamily A member 1; experiment: Antagonist activity at human TRPA1 expressed in HEK293 cells assessed as increase in calcium influx at 100 uM incubated for 10 mins prior to CA addition by Fluo-4-AM dye based fluorescence assay relative to CA; type: cell-based; set-up: scale not given: the % may be the effect or the level left
In short: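 hTRPA1-HEK293 cells loaded with Fluo-4AM (2 µM). Compound pre-incubated 10 min, then cinnamaldehyde standard agonist added. FlexStation read, ex 485/em 538 nm. ΔRFU normalized to the CA response set at 100 % after DMSO vehicle subtraction. N = 3. logIC50 taken from dose-response fits.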

[3] = target: T2, Transient receptor potential cation channel subfamily M member 8 (Homo sapiens, UniProt Q7Z2W7); experiment: Agonist activity at human TRPM8 expressed in HEK293 cells assessed as increase in calcium influx at 30 uM by Fluo-4-AM dye based fluorescence assay relative to calcimycin; type: cell-based; in short: as §1
Target sequence in this assay (Q7Z2W7 whole entry, looked up): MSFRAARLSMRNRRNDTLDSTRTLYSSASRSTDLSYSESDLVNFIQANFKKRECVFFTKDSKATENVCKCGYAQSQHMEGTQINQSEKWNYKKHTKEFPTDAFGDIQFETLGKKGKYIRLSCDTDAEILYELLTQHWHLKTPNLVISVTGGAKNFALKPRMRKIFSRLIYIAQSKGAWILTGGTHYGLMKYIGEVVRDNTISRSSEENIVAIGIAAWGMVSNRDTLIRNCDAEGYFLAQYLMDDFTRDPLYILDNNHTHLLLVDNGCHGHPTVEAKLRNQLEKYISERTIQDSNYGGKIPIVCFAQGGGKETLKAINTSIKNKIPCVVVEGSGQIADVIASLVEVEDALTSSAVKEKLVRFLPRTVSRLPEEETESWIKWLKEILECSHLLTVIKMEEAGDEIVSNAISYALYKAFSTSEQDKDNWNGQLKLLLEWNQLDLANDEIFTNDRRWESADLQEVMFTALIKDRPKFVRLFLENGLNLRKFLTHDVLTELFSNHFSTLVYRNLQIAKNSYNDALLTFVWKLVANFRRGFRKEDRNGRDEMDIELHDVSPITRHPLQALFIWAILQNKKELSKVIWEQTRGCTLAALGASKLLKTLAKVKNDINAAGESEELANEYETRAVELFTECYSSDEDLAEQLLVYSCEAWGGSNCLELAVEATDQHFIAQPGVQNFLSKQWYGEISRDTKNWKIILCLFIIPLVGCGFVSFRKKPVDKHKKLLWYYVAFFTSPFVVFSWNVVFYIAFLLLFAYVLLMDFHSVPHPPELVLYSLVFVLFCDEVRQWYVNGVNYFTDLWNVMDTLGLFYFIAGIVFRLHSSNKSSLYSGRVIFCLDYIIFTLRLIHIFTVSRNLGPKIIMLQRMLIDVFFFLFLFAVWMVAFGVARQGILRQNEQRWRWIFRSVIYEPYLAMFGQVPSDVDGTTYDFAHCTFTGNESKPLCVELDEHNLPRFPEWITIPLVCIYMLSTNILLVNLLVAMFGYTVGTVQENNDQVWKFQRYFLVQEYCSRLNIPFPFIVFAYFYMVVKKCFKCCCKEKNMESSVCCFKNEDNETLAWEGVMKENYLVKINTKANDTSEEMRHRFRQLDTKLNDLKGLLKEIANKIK

[4] = target: T2, Transient receptor potential cation channel subfamily M member 8; experiment: Antagonist activity at human TRPM8 expressed in HEK293 cells assessed as increase in calcium influx at 100 uM incubated for 10 mins prior to WS5 challenge by Fluo-4-AM dye based fluorescence assay relative to WS5; type: cell-based; set-up: scale not given: the % may be the effect or the level left
In short: (§2)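 hTRPM8-HEK293 cells loaded with Fluo-4AM (2 µM, 45 min). Test compound pre-incubated 10 min before WS5 standard agonist. FlexStation fluorescence at 485/538 nm. ΔRFU given as % of WS5 response after DMSO vehicle subtraction. N = 3. IC50 from dose-response curves.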
Target sequence in this assay (Q7Z2W7 whole entry, looked up): as above

[5] = Dissociation constant, pKa of the compound at pH 7.4; type: physicochemical
[6] = target: T2, Transient receptor potential cation channel subfamily M member 8; experiment: Agonist activity at human TRPM8 expressed in HEK293 cells assessed as increase in calcium influx at 100 uM by Fluo-4-AM dye based fluorescence assay relative to calcimycin; type: cell-based; in short: as §1
Target sequence in this assay (Q7Z2W7 whole entry, looked up): as above

[7] = target: T1, Transient receptor potential cation channel subfamily A member 1; experiment: Agonist activity at human TRPA1 expressed in HEK293 cells assessed as increase in calcium influx by Fluo-4-AM dye based fluorescence assay; type: cell-based; details: read-out: EC50; in short: as §1
[8] = tested on: Transient receptor potential cation channel subfamily A member 1 (Homo sapiens), O75762 [F909A]; experiment: Agonist activity at human TRPA1 Phe909Ala mutant expressed in HEK293 cells assessed as Ca2+ influx at 30 uM by fluorescence assay; type: cell-based
In short: (§3)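 HEK293 cells stably expressing hTRPA1 point mutants (C621A, F909A or F944A), single-cell cloned under G418 selection. Cells plated on poly-D-lysine for 48 h, loaded with Fluo-4AM 2 µM for 45 min at room temperature. FlexStation read (ex 485/em 538 nm): 20 s baseline, compound added, calcimycin added at 180 s. Response expressed as % calcimycin from ΔRFU, vehicle-subtracted, and compared with wild-type hTRPA1 cells.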

[9] = tested on: Transient receptor potential cation channel subfamily A member 1 (Homo sapiens), O75762 [F909A]; experiment: Agonist activity at human TRPA1 Phe909Ala mutant expressed in HEK293 cells assessed as Ca2+ influx at 10 uM by fluorescence assay; type: cell-based; in short: as §3
[10] = tested on: Transient receptor potential cation channel subfamily A member 1 (Homo sapiens), O75762 [F944A]; experiment: Agonist activity at human TRPA1 Phe944Ala mutant expressed in HEK293 cells assessed as Ca2+ influx at 10 uM by fluorescence assay; type: cell-based; in short: as §3
[11] = tested on: Transient receptor potential cation channel subfamily A member 1 (Homo sapiens), O75762 [F944A]; experiment: Agonist activity at human TRPA1 Phe944Ala mutant expressed in HEK293 cells assessed as Ca2+ influx at 30 uM by fluorescence assay; type: cell-based; in short: as §3
[12] = target: T1, Transient receptor potential cation channel subfamily A member 1; experiment: Antagonist activity at human TRPA1 expressed in HEK293 cells assessed as inhibition of CA-induced increase in calcium influx incubated for 10 mins prior to CA addition by Fluo-4-AM dye based fluorescence assayy; type: cell-based
[13] = target: T1, Transient receptor potential cation channel subfamily A member 1; experiment: Agonist activity at human TRPA1 expressed in HEK293 cells assessed as increase in calcium influx at 3 uM by Fluo-4-AM dye based fluorescence assay relative to calcimycin; type: cell-based; in short: as §1
[14] = target: T2, Transient receptor potential cation channel subfamily M member 8; experiment: Antagonist activity at human TRPM8 expressed in HEK293 cells assessed as increase in calcium influx at 3 uM incubated for 10 mins prior to WS5 challenge by Fluo-4-AM dye based fluorescence assay relative to WS5; type: cell-based; set-up: scale not given: the % may be the effect or the level left; in short: as §2
Target sequence in this assay (Q7Z2W7 whole entry, looked up): as above

[15] = target: T2, Transient receptor potential cation channel subfamily M member 8; experiment: Antagonist activity at human TRPM8 expressed in HEK293 cells assessed as inhibition in WS5-induced increase in calcium influx incubated for 10 mins prior to WS5 challenge by Fluo-4-AM dye based fluorescence assay; type: cell-based; in short: as §2
Target sequence in this assay (Q7Z2W7 whole entry): as the sequence (Q7Z2W7 whole entry, looked up) above

[16] = target: T1, Transient receptor potential cation channel subfamily A member 1; experiment: Antagonist activity at human TRPA1 expressed in HEK293 cells assessed as increase in calcium influx at 3 uM incubated for 10 mins prior to CA challenge by Fluo-4-AM dye based fluorescence assay […]; type: cell-based; set-up: scale not given: the % may be the effect or the level left

Chain of Transient receptor potential cation channel subfamily A member 1 (Homo sapiens), O75762 [F909A] (O75762 whole entry F909A): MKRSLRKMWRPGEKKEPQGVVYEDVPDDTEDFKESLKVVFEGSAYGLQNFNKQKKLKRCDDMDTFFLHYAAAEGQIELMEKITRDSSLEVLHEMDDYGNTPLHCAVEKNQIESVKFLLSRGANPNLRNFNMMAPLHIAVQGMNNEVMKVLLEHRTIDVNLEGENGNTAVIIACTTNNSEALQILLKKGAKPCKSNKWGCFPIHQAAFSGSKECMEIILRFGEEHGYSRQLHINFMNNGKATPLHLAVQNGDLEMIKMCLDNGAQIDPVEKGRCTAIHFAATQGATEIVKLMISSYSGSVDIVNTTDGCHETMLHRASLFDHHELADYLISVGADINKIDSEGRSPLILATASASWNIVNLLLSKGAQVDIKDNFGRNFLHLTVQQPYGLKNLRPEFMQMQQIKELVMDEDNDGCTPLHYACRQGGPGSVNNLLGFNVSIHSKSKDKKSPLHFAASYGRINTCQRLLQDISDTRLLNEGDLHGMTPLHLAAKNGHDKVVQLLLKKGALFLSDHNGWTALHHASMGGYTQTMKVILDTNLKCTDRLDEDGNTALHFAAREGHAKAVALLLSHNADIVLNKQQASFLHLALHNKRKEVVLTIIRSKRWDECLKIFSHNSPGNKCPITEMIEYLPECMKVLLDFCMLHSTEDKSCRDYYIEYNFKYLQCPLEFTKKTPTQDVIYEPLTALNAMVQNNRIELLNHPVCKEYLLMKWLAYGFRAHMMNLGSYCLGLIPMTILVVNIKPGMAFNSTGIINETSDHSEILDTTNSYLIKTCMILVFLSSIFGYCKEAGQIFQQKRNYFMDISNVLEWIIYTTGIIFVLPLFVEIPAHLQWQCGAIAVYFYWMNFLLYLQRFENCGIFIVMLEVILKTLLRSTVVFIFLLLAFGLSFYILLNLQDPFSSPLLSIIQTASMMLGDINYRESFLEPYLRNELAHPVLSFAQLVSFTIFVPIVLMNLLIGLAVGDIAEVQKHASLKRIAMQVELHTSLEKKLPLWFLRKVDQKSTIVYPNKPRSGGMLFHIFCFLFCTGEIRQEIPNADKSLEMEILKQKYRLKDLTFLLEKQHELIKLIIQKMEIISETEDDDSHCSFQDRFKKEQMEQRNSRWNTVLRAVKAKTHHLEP
T1 sequence (O75762 whole entry): as the sequence (O75762 whole entry F909A) above, with A909F counted along it
Chain of Transient receptor potential cation channel subfamily A member 1 (Homo sapiens), O75762 [F944A] (O75762 whole entry F944A): as the sequence (O75762 whole entry F909A) above, with A909F, F944A counted along it

| Structure (SMILES) | Activity [1] | Activity [2] | Activity [3] | Activity [4] | pKa [5] | Activity [6] | Activity [13] | Activity [14] | further results |
| --- | --- | --- | --- | --- | --- | --- | --- | --- | --- |
| O=C(/C=C/c1ccccc1)Nc1ccccc1C(=O)O | 24% | 42% | inactive | 48% | 3.5 | inactive | – | – | – |
| CCCCCc1ccc(/C=C/C(=O)Nc2ccccc2C(=O)O)cc1 | – | – | – | – | – | – | – | – | EC50 [7]: 28 µM; Activity [8]: Active; Activity [9]: Active; Activity [10]: inactive; Activity [11]: Active |
| COc1ccc(/C=C/C(=O)Nc2ccccc2C(=O)O)cc1 | 27% | 19% | inactive | 68% | 3.5 | inactive | – | – | EC50 [7]: 49 µM; IC50 [12]: 12 µM; Activity [8]: Active; Activity [11]: inactive |
| COC(=O)c1ccccc1NC(=O)/C=C/c1ccc(F)cc1 | – | – | – | – | 13.9 | – | 34% | 85% | – |
| COC(=O)c1ccccc1NC(=O)/C=C/c1ccccc1Cl | – | – | – | – | 13.7 | – | 29% | 53% | – |
| CC(=C\c1ccc(Cl)cc1)/C(C)=N/O [AP18 5] | – | – | – | – | – | – | – | – | IC50 [12]: 4 µM |
| Cc1ccc(/C=C/C(=O)Nc2ccccc2C(=O)O)cc1 | 30% | 40% | inactive | 48% | 3.5 | inactive | – | – | EC50 [7]: 149 µM; Activity [8]: Active; Activity [11]: inactive |
| COc1ccc(CCC(=O)Nc2ccccc2C(=O)O)cc1 | 6% | 74% | inactive | 57% | 3.5 | inactive | – | – | – |
| C/C(=C\c1ccccc1)C(=O)Nc1ccccc1C(=O)O | 33% | 29% | inactive | 28% | 3.5 | inactive | – | – | EC50 [7]: 133 µM; IC50 [15]: 27 µM; Activity [8]: Active; Activity [11]: inactive |
| C=CCN=C=S | – | – | – | – | – | – | – | – | Activity [9]: Active |
| O=C(O)[C@@H]1CCCN1C(=O)/C=C/c1ccccc1 | 5% | 79% | inactive | 65% | 3.2 | inactive | – | – | – |
| COC(=O)c1ccccc1NC(=O)/C(C)=C/c1ccccc1 | – | – | – | – | 13.9 | – | 49% | 30% | Activity [16]: 73% |
| O=C(Nc1ccccc1C(=O)O)/C(=C/c1ccccc1)c1ccccc1 | 66% | 22% | 14% | – | 3.4 | 34% | – | – | EC50 [7]: 11 µM; Activity [9]: Active |
| COC(=O)c1ccccc1NC(=O)/C=C/c1ccc(OC(C)=O)cc1 | – | – | – | – | 13.8 | – | 10% | 84% | – |
| COc1ccc(/C=C/C(=O)Nc2ccccc2C(=O)O)cc1OC | 6% | 56% | inactive | 65% | 3.5 | inactive | – | – | IC50 [12]: 126 µM |
| O=C(/C=C/c1ccc(O)c(O)c1)Nc1ccccc1C(=O)O | – | – | – | – | 3.5 | inactive | – | – | – |
| COC(=O)c1ccccc1NC(=O)/C=C/c1ccc(Cl)cc1 | – | – | – | – | 13.8 | – | 45% | 70% | – |
| COC(=O)c1ccccc1NC(=O)/C=C/c1ccc(OC(C)=O)c(OC(C)=O)c1 | – | – | – | – | 13.6 | – | 12% | 102% | – |

— ChEMBL document CHEMBL4346663, “N-Cinnamoylanthranilates as human TRPA1 modulators: Structure-activity relationships and channel binding sites” (Eur J Med Chem, 2019)
